Experimental data taken from ChEMBL document CHEMBL3227921, “Synthetic antagonists of in vivo responses by the rat uterus to oxytocin” (J Med Chem, 1979).
Calls of active or inactive are those of the source. The calls are words filed in the database; no cut-off is given here. Numbered stars: 1 amine (or outer) side, 2 acyl side, 3 side chain; on linkers, the order of the positions; unused ones are H or OH. Bridge positions count the residues as written; N and C are the ends. Square brackets hold non-standard residues; d marks the D form. Peptide text beside a SMILES is read from it. * marks the point of attachment. X1 = O=C(CC1(S[*:2])CCCCC1)[*:1]; X3 = CCC(CC)(CC(=O)[*:1])S[*:2]; X2 = CC(C)(CC(=O)[*:1])S[*:2]; X4 = NC(=O)NC(=O)CN*; Mpa = O=C(O)CCS

Experiments:
[1] = molecular target: T1, Oxytocin receptor (Rattus norvegicus, UniProt P70536); test: Antagonist activity at oxytocin receptor in rat uterus pretreated with diethylstilbestrol compound treated 1 min prior to oxytocin addition; assay type: tissue-based; details: read-out: pA2 (converted)
T1 sequence (P70536 whole entry): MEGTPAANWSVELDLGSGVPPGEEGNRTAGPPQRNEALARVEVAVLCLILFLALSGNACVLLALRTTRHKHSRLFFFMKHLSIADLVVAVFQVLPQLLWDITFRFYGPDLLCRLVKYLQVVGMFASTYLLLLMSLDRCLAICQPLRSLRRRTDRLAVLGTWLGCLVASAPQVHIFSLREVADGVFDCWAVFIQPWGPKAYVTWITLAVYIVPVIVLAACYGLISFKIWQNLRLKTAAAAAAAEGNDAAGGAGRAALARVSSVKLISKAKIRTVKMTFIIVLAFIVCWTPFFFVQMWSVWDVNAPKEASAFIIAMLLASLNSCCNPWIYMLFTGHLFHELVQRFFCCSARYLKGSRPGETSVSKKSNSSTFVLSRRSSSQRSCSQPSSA
In short: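 Isolated uterine horns from diethylstilbestrol-pretreated rats suspended in Munsick's solution without Mg2+. Isometric contractions recorded. Antagonist added to bath 1 min before agonist. pA2 calculated by Schild's method: negative log of the molar antagonist concentration that reduces the response to 2x units of agonist to the response to x units without antagonist. Mean ± SE over assay groups.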

[2] = (§1) Antagonist activity at rat vasopressin receptor
In short: (§2)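 Anesthetized rats, vasopressor responses recorded per Dekanski. Antagonist injected 1 min before agonist. In vivo "pA2" estimated by the method of Dyckes et al., which assumes a volume of distribution for the injected antagonist. Mean ± SE over assay groups.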

[3] = molecular target: T1, Oxytocin receptor; test: Antagonist activity at oxytocin receptor in rat uterus pretreated with diethylstilbestrol compound treated 1 min prior to oxytocin addition in presence of 0.5 mM Mg2+; assay type: tissue-based; details: read-out: pA2 (converted)
In short: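 Uterine horns from rats pretreated with diethylstilbestrol, bathed in Munsick's solution containing 0.5 mM Mg2+. Isometric contractions recorded, with antagonist added 1 min ahead of agonist. Schild pA2 taken as negative log molar antagonist concentration reducing the 2x-agonist response to the x-unit response without antagonist. Mean ± SE, number of assay groups given.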

[4] = system: Rattus norvegicus; test: Antioxytocic activity in iv dosed rat uterus pretreated with diethylstilbestrol compound treated 1 min prior to oxytocin injection; assay type: functional, organism-based; details: for Kb: read-out: pA2 (converted)
In short: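 Anesthetized diethylstilbestrol-pretreated rats, modified Bisset uterus assay. Antagonist given intravenously 1 min before agonist. Read-out was integrated intrauterine pressure over 10 min after agonist injection. In vivo "pA2" estimated by the Dyckes et al. method; pA2 6.00 corresponds to 67 nmol/kg i.v. and 7.00 to 6.7 nmol/kg. Mean ± SE over assay groups.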

[5] = molecular target: T2, Oxytocin receptor (Rattus norvegicus) (UniProt P70536); test: Partial agonist activity at oxytocin receptor in rat uterus pretreated with diethylstilbestrol compound treated 1 min prior to oxytocin addition in presence of 0.5 mM Mg2+
T2 sequence (whole entry): T1 sequence (P70536 whole entry)

[6] = species on record: Rattus norvegicus; test: as §1; in short: as §2

SMILES	Kb [1] [nM]	pA2 [2]	Kb [3] [nM]	Activity [5]	Activity [6]	Kb [4] [nM]	Activity [4]
COc1ccc(C[C@@H]2NC(=O)CC(C)(C)SSC[C@@H](C(=O)N3CCC[C@H]3C(=O)N[C@@H](CCCN=C(N)N)C(=O)NCC(N)=O)NC(=O)[C@H](CC(N)=O)NC(=O)[C@H](CCC(N)=O)NC(=O)[C@H](Cc3ccccc3)NC2=O)cc1 (Y(Me)FQNCPRG-NH2; linker N-5 via X2)	24.5	–	–	–	–	–	–
CC[C@H](C)[C@@H]1NC(=O)[C@H](Cc2ccc(O)cc2)NC(=O)CC2(CCCCC2)SSC[C@@H](C(=O)N2CCC[C@H]2C(=O)N[C@@H](CC(C)C)C(=O)NCC(N)=O)NC(=O)[C@H](CC(N)=O)NC(=O)[C@H](CCC(N)=O)NC1=O (YIQNCPLG-NH2; linker N-5 via X1)	24.5	–	70.8	–	–	224	–
CC[C@H](C)[C@@H]1NC(=O)[C@H](Cc2ccc(O)cc2)NC(=O)CC(C)(C)SSC[C@@H](C(=O)N2CCC[C@H]2C(=O)N[C@@H](CC(C)C)C(=O)NCC(N)=O)NC(=O)[C@H](CC(N)=O)NC(=O)[C@H](CCC(N)=O)NC1=O (YIQNCPLG-NH2; linker N-5 via X2)	–	–	2340	Active	–	–	–
CC[C@H](C)[C@@H]1NC(=O)[C@H](Cc2ccc(O)cc2)NC(=O)CC(CC)(CC)SSC[C@@H](C(=O)N2CCC[C@H]2C(=O)N[C@@H](CC(C)C)C(=O)NCC(N)=O)NC(=O)[C@H](CC(N)=O)NC(=O)[C@H](CCC(N)=O)NC1=O (YIQNCPLG-NH2; linker N-5 via X3)	28.2	6.83	151	–	–	631	–
CC[C@H](C)[C@@H]1NC(=O)[C@H](Cc2ccc(O)cc2)NC(=O)CC2(CCCCC2)SSC[C@@H](C(=O)N2CCC[C@H]2C(=O)N[C@@H](CC(C)C)C(=O)NCC(N)=O)NC(=O)[C@H](CC(N)=O)NC(=O)[C@H]([C@@H](C)O)NC1=O (YITNCPLG-NH2; linker N-5 via X1)	12.3	5.86	15.5	–	–	115	–
CC[C@H](C)[C@@H]1NC(=O)[C@H](Cc2ccc(OC)cc2)NC(=O)CCSSC[C@@H](C(=O)N2CCC[C@H]2C(=O)N[C@@H](CC(C)C)C(=O)NCC(=O)NC(N)=O)NC(=O)[C@H](CC(N)=O)NC(=O)[C@H](CCC(N)=O)NC1=O ([Mpa]Y(Me)IQNCPL-X4; disulfide 1-6)	126	–	245	–	Active	–	Active

Now from value to compound, other results behind:

Kb [1] [nM]	pA2 [2]	Kb [3] [nM]	Activity [5]	Activity [6]	SMILES	Kb [4] [nM]	Activity [4]
17.4	7.59	15.8	–	–	CC[C@H](C)[C@@H]1NC(=O)[C@H](Cc2ccc(OC)cc2)NC(=O)CC(C)(C)SSC[C@@H](C(=O)N2CCC[C@H]2C(=O)N[C@@H](CC(C)C)C(=O)NCC(N)=O)NC(=O)[C@H](CC(N)=O)NC(=O)[C@H](CCC(N)=O)NC1=O (Y(Me)IQNCPLG-NH2; linker N-5 via X2)	138	–
22.9	7.32	16.2	–	–	CC[C@H](C)[C@@H]1NC(=O)[C@H](Cc2ccc(OC)cc2)NC(=O)CC(C)(C)SSC[C@@H](C(=O)N2CCC[C@H]2C(=O)N[C@@H](CC(C)C)C(=O)NCC(N)=O)NC(=O)[C@H](CC(N)=O)NC(=O)[C@H]([C@@H](C)O)NC1=O (Y(Me)ITNCPLG-NH2; linker N-5 via X2)	145	–
30.2	6.67	589	Active	–	CC[C@H](C)[C@@H]1NC(=O)[C@H](Cc2ccc(O)cc2)NC(=O)CC(C)(C)SSC[C@@H](C(=O)N2CCC[C@H]2C(=O)N[C@@H](CC(C)C)C(=O)NCC(N)=O)NC(=O)[C@H](CC(N)=O)NC(=O)[C@H]([C@@H](C)O)NC1=O (YITNCPLG-NH2; linker N-5 via X2)	490	–
19.1	6.3	43.7	–	–	CC[C@H](C)[C@@H]1NC(=O)[C@H](Cc2ccc(O)cc2)NC(=O)CC(CC)(CC)SSC[C@@H](C(=O)N2CCC[C@H]2C(=O)N[C@@H](CC(C)C)C(=O)NCC(N)=O)NC(=O)[C@H](CC(N)=O)NC(=O)[C@H]([C@@H](C)O)NC1=O (YITNCPLG-NH2; linker N-5 via X3)	339	–
